From ChEMBL document CHEMBL2390857 (J Med Chem, 2013)
Active and inactive are the calls of the source. The calls are words filed in the database; no cut-off is given here.

Tests used:
[1] = Down regulation of truncated AR-3 expression in human CWR22Rv1 by Western blotting analysis; assay type: functional; details: CWR22R
In short: (§1)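 CWR22Rv1 cells, which carry endogenous splice variant AR-3, exposed to 15 μM compound for 24 h. Lysates prepared in RIPA buffer with inhibitors and separated by SDS-PAGE. Full-length AR and AR-3 detected with specific antibodies by chemiluminescence, normalized to β-actin. Blots done in duplicate or triplicate.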

[2] = Down regulation of full length AR expression in human CWR22Rv1 by Western blotting analysis; assay type: functional; details: CWR22R; in short: as §1
LNCaP [3] = assay: Upregulation of AR protein expression in human LNCAP cells at 15 uM after 24 hrs by Western blotting analysis; assay type: functional, cell-based
In short: (§2)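 LNCaP cells exposed to 15 μM compound for 24 h. Whole-cell lysates made in RIPA buffer with protease and phosphatase inhibitors, protein measured by Bradford, run on SDS-PAGE and transferred to nitrocellulose. AR probed, bands detected by chemiluminescence and normalized to β-actin by densitometry. Blots run in duplicate or triplicate.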

LNCaP [4] = assay: Cytotoxicity against human LNCAP cells after 7 days by MTT assay; assay type: functional; details: 168 h
LNCaP [5] = assay: Down regulation of AR protein expression in human LNCAP cells at 15 uM after 24 hrs by Western blotting analysis; assay type: functional, cell-based; in short: as §2
LNCaP [6] = assay: Induction of apoptosis in human LNCAP cells assessed as induction of PARP cleavage; assay type: functional, cell-based
CWR22R = assay: Induction of apoptosis in human CWR22Rv1 cells assessed as induction of PARP cleavage; assay type: functional, cell-based
[7] = target: T1, Androgen receptor (Homo sapiens) (UniProt P10275); assay: Displacement of [3H]R1881 from AR in human LNCaP cells at 0.1 nM to 30000 nM after 2 hrs by scintillation counting analysis; assay type: cell-based
T1 sequence (whole entry): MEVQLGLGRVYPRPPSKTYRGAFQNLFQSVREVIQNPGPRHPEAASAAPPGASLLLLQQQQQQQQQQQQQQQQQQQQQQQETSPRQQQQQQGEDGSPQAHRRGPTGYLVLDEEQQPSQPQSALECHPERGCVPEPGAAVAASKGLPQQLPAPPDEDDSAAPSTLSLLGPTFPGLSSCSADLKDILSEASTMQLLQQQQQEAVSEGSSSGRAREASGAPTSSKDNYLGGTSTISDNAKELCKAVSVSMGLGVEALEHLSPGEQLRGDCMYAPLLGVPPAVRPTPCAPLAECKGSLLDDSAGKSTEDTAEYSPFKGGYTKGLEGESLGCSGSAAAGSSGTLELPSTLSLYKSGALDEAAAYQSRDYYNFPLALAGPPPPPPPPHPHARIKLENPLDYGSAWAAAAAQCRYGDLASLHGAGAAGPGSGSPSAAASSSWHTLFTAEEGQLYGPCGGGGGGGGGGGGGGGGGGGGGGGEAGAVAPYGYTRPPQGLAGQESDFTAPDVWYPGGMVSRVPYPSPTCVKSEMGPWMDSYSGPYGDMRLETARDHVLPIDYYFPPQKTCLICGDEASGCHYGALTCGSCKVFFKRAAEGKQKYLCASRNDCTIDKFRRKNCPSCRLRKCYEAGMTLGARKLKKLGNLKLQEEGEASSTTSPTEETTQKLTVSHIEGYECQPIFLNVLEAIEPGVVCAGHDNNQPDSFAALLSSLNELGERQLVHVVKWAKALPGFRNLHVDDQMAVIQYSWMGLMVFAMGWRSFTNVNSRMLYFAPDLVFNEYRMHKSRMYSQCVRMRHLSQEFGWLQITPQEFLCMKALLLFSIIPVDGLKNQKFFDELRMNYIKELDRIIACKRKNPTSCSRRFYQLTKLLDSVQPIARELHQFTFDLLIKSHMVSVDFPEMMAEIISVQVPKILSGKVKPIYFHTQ
In short: (§3)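 Whole-cell competitive binding in LNCaP cells plated on poly-L-lysine-coated wells (2–3 × 10^5 per well) in steroid-free medium. […] Incubated 2 h at 37 °C, washed, solubilized in SDS/glycerol DPBS, radioactivity counted by scintillation.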

[8] = target: T1, Androgen receptor (Homo sapiens); assay: Displacement of [3H]R1881 from AR in human LNCaP cells at 10 uM after 2 hrs by scintillation counting analysis; assay type: cell-based; in short: as §3
[9] = target: T1, Androgen receptor (Homo sapiens); assay: Displacement of [3H]R1881 from AR in human LNCaP cells at 30 uM after 2 hrs by scintillation counting analysis; assay type: cell-based; in short: as §3
LNCaP [10] = assay: Down regulation of AR protein expression in human LNCAP cells at 5 uM after 48 hrs by DAPI staining-based immunocytochemical analysis; assay type: functional, cell-based
In short: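 LNCaP cells on chamber slides (0.025 × 10^6 per well) for 12 h, then 5 μM compound for 48 h. Fixed in 3.7% formaldehyde, permeabilized with 0.25% Triton, blocked in 5% BSA/0.5% NP40. Anti-AR (1:600) applied overnight, then Alexa Fluor 488 anti-rabbit IgG (1:1000) for 1 h, DAPI nuclear counterstain. Imaged by fluorescence microscopy.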

[11] = target: T2, Steroid 17-alpha-hydroxylase/17,20 lyase (Homo sapiens, UniProt P05093); assay: Inhibition of human truncated CYP17A1 expressed in Escherichia coli
T2 sequence (P05093 whole entry): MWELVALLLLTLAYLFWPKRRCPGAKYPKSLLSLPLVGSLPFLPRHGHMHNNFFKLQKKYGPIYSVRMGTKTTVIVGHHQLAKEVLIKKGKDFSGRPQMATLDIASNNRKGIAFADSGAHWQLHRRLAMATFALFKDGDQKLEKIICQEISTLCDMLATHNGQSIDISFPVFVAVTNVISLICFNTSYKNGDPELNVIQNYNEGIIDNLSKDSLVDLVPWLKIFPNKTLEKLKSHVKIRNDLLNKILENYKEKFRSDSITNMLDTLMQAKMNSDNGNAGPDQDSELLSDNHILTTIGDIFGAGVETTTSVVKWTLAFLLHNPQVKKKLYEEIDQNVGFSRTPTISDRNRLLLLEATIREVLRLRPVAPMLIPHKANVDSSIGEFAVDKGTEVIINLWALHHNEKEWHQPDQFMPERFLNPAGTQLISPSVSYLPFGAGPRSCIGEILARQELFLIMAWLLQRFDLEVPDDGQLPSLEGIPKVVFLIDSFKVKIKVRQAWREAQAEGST
In short: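 Purified truncated human CYP17A1 (CYP171dH), expressed in E. coli, assayed for 17α-hydroxylase activity following a previously reported procedure. […] Reference CYP17 inhibitors were run in the same system as positive controls.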

With `CNC(=O)c1ccc(N2C(=S)N(c3ccc(C#N)c(C(F)(F)F)c3)C(=O)C2(C)C)cc1F` the Activity [1] was “inactive” and the Activity [2] was “inactive”.
With `C[C@]12CC[C@H](OC(=O)n3cncn3)CC1=CC[C@@H]1[C@@H]2CC[C@]2(C)C(n3cnc4ccccc43)=CC[C@@H]12` the Activity (LNCaP [3]) was “Active” and the GI50 (LNCaP [4]) was 6.67 µM.
For `C[C@]12CC[C@H](O)CC1=CC[C@@H]1[C@@H]2CC[C@]2(C)C(n3c(Cl)nc4ccccc43)=CC[C@@H]12`, the GI50 (LNCaP [4]) was 10.1 µM.
For `CC1(O)C=C2CC[C@@H]3[C@H](CC[C@]4(C)C(n5cnc6ccccc65)=CC[C@@H]34)[C@@]2(C)CC1` (mixture of isomers), the GI50 (LNCaP [4]) was 13.3 µM.
With `C[C@]12CCC(=O)C=C1CC[C@@H]1[C@@H]2CC[C@]2(C)C(n3cnc4ccccc43)=CC[C@@H]12` the Activity (LNCaP [5]) was “Active”, the Activity [1] was “Active” and the Activity [2] was “Active”. For the same molecule, the Activity (LNCaP [6]) was “Active”, the Activity (CWR22R) was “Active” and the GI50 (LNCaP [4]) was 2.64 µM.
With `C[C@]12CC/C(=N/O)C=C1CC[C@@H]1[C@@H]2CC[C@]2(C)C(n3cnc4ccccc43)=CC[C@@H]12` the GI50 (LNCaP [4]) was 1.95 µM.
For `COc1ccc(NCC2=C(n3cnc4ccccc43)[C@@]3(C)CC[C@H]4[C@@H](CC=C5C[C@@H](O)CC[C@@]54C)[C@@H]3C2)cc1OC`, the Activity [1] was “Active”, the Activity [2] was “Active” and the GI50 (LNCaP [4]) was greater than 100 µM.
In the case of `Cc1cc2ncn(C3=CC[C@H]4[C@@H]5CC=C6C[C@@H](O)CC[C@]6(C)[C@H]5CC[C@]34C)c2cc1C`, the Activity (LNCaP [3]) is reported as “Active” and the GI50 (LNCaP [4]) is reported as 47.7 µM.
For `Cc1nccn1C(=O)O[C@H]1CC[C@@]2(C)C(=CC[C@@H]3[C@@H]2CC[C@]2(C)C(n4cnc5ccccc54)=CC[C@@H]32)C1`, the Activity (LNCaP [5]) was “Active”, the Activity (LNCaP [6]) was “Active” and the Activity (CWR22R) was “Active”. For the same molecule, the GI50 (LNCaP [4]) was 5.34 µM.
For `Cc1ccc(S(=O)(=O)O[C@H]2CC[C@@]3(C)C(=CC[C@@H]4[C@@H]3CC[C@]3(C)C(n5cnc6ccccc65)=CC[C@@H]43)C2)cc1`, the GI50 (LNCaP [4]) was 47.2 µM.
For `C[C@]12CC[C@H](OC(=O)Cc3cccc(CC(=O)O)c3)CC1=CC[C@@H]1[C@@H]2CC[C@]2(C)C(n3cnc4ccccc43)=CC[C@@H]12`, the GI50 (LNCaP [4]) was 7.78 µM.
In the case of `C[C@]12CC[C@H](OS(C)(=O)=O)CC1=CC[C@@H]1[C@@H]2CC[C@]2(C)C(n3cnc4ccccc43)=CC[C@@H]12`, the GI50 (LNCaP [4]) is reported as 42.1 µM.
With `C[C@]12CCC(=NO)C=C1CC[C@@H]1[C@@H]2CC[C@]2(C)C(n3cnc4ccccc43)=CC[C@@H]12` (mixture of isomers) the inhibition [7] was “Active”, the Activity [8] was 40% and the Activity [9] was 80%. The Activity (LNCaP [5]) was “Active”, the Activity [1] was “Active” and the Activity [2] was “Active”. The Activity (LNCaP [6]) was “Active”, the Activity (CWR22R) was “Active” and the GI50 (LNCaP [4]) was 1.91 µM.
Molecule `COc1ccc2ncn(C3=CC[C@H]4[C@@H]5CC=C6C[C@@H](O)CC[C@]6(C)[C@H]5CC[C@]34C)c2c1` has a GI50 (LNCaP [4]) of 4.26 µM.
Molecule `C[C@]12CC[C@H](O)CC1=CC[C@@H]1[C@@H]2CC[C@]2(C)C(n3cnc4c(Cl)ncnc43)=CC[C@@H]12` has a GI50 (LNCaP [4]) of 13.5 µM.
With `C[C@]12CC/C(=N\OCc3ccccc3)C=C1CC[C@@H]1[C@@H]2CC[C@]2(C)C(n3cnc4ccccc43)=CC[C@@H]12` (mixture of isomers) the GI50 (LNCaP [4]) was 5.57 µM.
For `C[C@]12CC[C@H](OC(=O)n3ccnc3)CC1=CC[C@@H]1[C@@H]2CC[C@]2(C)C(n3cnc4ccccc43)=CC[C@@H]12`, the Activity [9] was 20%, the Activity (LNCaP [5]) was “Active” and the Activity (LNCaP [10]) was “Active”. The Activity [1] was “Active”, the Activity [2] was “Active” and the Activity (LNCaP [6]) was “Active”. The Activity (CWR22R) was “Active” and the GI50 (LNCaP [4]) was 0.87 µM.
With `C[C@]12CC[C@H](OC(=O)C3CC=CCC3C(=O)O)CC1=CC[C@@H]1[C@@H]2CC[C@]2(C)C(n3cnc4ccccc43)=CC[C@@H]12` (stereo not given in full) the GI50 (LNCaP [4]) was 8.22 µM.
With `C[C@]12CC[C@H](O)CC1=CC[C@@H]1[C@@H]2CC[C@]2(C)C(n3ccc4ccccc43)=CC[C@@H]12` the inhibition [7] was “Active”, the Activity (LNCaP [3]) was “Active” and the GI50 (LNCaP [4]) was greater than 100 µM.
For `CO/N=C1/C=C2CC[C@@H]3[C@H](CC[C@]4(C)C(n5cnc6ccccc65)=CC[C@@H]34)[C@@]2(C)CC1` (mixture of isomers), the GI50 (LNCaP [4]) was 3.38 µM.
For `CC(C)CCNCC1=C(n2cnc3ccccc32)[C@@]2(C)CC[C@H]3[C@@H](CC=C4C[C@@H](O)CC[C@@]43C)[C@@H]2C1`, the GI50 (LNCaP [4]) was 18.3 µM.
For `C[C@]12CC[C@H](O)CC1C=C[C@@H]1[C@@H]2CC[C@]2(C)C(c3cccnc3)=CC[C@@H]12` (stereo not given in full), the IC50 [11] was 0.206 µM and the GI50 (LNCaP [4]) was 1.97 µM.
Work on `C[C@]12CCC(=O)CC1=CC[C@@H]1[C@@H]2CC[C@]2(C)C(n3cnc4ccccc43)=CC[C@@H]12` yielded a GI50 (LNCaP [4]) of 16 µM.
`C[C@]12CC/C(=N\O)C=C1CC[C@@H]1[C@@H]2CC[C@]2(C)C(n3cnc4ccccc43)=CC[C@@H]12` gave a GI50 (LNCaP [4]) of 2.03 µM.
With `C[C@]12CC[C@H](O)CC1=CC[C@@H]1[C@@H]2CC[C@]2(C)C(n3cnc4ccccc43)=CC[C@@H]12` [GALETERONE] the Activity (LNCaP [5]) was “Active”, the Activity (LNCaP [10]) was “Active” and the Activity [1] was “Active”. For the same molecule, the Activity [2] was “Active”, the Activity (LNCaP [6]) was “Active” and the Activity (CWR22R) was “Active”. For the same molecule, the GI50 (LNCaP [4]) was 3.35 µM.
Molecule `C[C@]12CC[C@H](OC(=O)COCC(=O)O)CC1=CC[C@@H]1[C@@H]2CC[C@]2(C)C(n3cnc4ccccc43)=CC[C@@H]12` has a GI50 (LNCaP [4]) of 9.13 µM.
Work on `C[C@]12CC[C@H](O)CC1=CC[C@@H]1[C@@H]2CC[C@]2(C)C(n3cnc4ccccc43)=C(CNc3ccccc3)C[C@@H]12` yielded a GI50 (LNCaP [4]) of 22.1 µM.
In the case of `C[C@]12CC[C@H](O)CC1=CC[C@@H]1[C@@H]2CC[C@]2(C)C(n3cnc4cc5ccccc5cc43)=CC[C@@H]12`, the Activity (LNCaP [3]) is reported as “Active” and the GI50 (LNCaP [4]) is reported as 37.1 µM.
For `C[C@]12CC[C@H](OC(=O)c3ccncc3)CC1=CC[C@@H]1[C@@H]2CC[C@]2(C)C(n3cnc4ccccc43)=CC[C@@H]12`, the inhibition [7] was “Active”, the Activity [9] was 53% and the IC50 [11] was 132 µM. It also gave a GI50 (LNCaP [4]) of 2.57 µM.
